Arr AP2 block = human beta-arrestin and AP2 interaction inhibition; AID 504490; inhibition, % at 10 µM; FITC-arrestin peptide / GST-AP2 beads, flow cytometry; AP2 beta2 appendage carries R879A mutation; 0.31% of 340,000 active;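 active = inhibition above a set limit, near 3 SD of compounds lacking own fluorescence, cut at about 54% in these data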;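 also: plate controls were DMSO wells for no effect and 5 µM unlabelled arrestin peptide for full effect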
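test system = AP2 appendage R879A on GSH beads | buffer or medium = PBS plus Tween 20 (0.05%) and BSA (0.1%) | incubation = 12 min plus 1 h, RT | detection = bead flow cytometry, FITC channel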
A3A deaminase = inhibitors of human APOBEC3A DNA deaminase | P31941 | recombinant A3A, FAM/TAMRA ssDNA deamination fluorescence | inhibition, % at 20 µM | 0.41% of 330,000 active | AID 493011;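 active = at least 40% inhibition at 20 µM here, with at most 30% in a related deaminase screen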;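 also: plate controls were A3A with DMSO for no effect and wells lacking A3A enzyme for full effect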
Target sequence (P31941 whole entry, looked up): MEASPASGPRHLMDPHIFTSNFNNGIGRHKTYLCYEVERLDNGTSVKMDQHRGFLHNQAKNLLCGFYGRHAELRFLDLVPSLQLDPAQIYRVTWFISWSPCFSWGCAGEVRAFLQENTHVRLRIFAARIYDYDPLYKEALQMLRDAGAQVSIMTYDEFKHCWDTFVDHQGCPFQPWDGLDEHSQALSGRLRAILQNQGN
PolyA inhibitor = blocks polyadenylation in yeast reporter cells | S. cerevisiae SKY197-pL101 polyadenylation reporter, beta-gal luminescence; efflux-impaired pdr1/pdr3 knockout yeast; score 100 = 6 SD above DMSO | activity score, % at 12 µM | 0.02% of 300,000 active;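 active = lowest replicate activity score at least 50, where 100 means six control SD above control mean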;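 also: yeast exposed to compound for 9 h at 30 °C; higher score means more reporter readthrough which indicates perturbed polyadenylation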
UCH37 DUB inh = blocks the human deubiquitinase UCH37; Q9Y5K5; purified proteasome/UCH37, Ub-AMC cleavage fluorescence; inhibition, % (no concentration beside the values); 0.33% of 330,000 active; AID 588478;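 active = mean inhibition over replicate wells above about 20%, limit read from the data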;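 also: 0% = compound-free wells with enzyme and 100% = wells lacking proteasome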
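Reagent: Ub-AMC substrate; assay system: Proteasome-associated human UCH37 deubiquitinase; controls: no-proteasome and no-compound wells; read-out: % inhibition of Ub-AMC cleavage fluorescence; timing: 30 min preincubation with enzyme, 25 min cleavage at room temperature; signal: AMC fluorescence from Ub-AMC cleavage, excitation 355 nm, emission 460 nm; buffer or medium: Tris-HCl pH 7.4 plus ovalbumin, ATP-MgCl2, DTT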
AHR act = activates the human aryl hydrocarbon receptor. 2.5% of 320,000 active. AHR-responsive luciferase reporter cells, luminescence. P35869. activation, % at 5 µM; in the data active = activation above about 47%;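 also: 0% = vehicle wells and 100% = reference agonist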
A3G deaminase = APOBEC3G (human) deaminase inhibition. recombinant A3G, ssDNA deamination FAM/TAMRA fluorescence. 0.28% of 330,000 active. Q9HC16. inhibition, % at 20 µM;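 active = inhibition of at least 40% at 20 µM, with no more than 30% in the related APOBEC3A deaminase screen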;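 also: plate controls were DMSO wells with A3G for no effect and wells lacking A3G enzyme for full effect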
Target sequence (Q9HC16 whole entry, looked up): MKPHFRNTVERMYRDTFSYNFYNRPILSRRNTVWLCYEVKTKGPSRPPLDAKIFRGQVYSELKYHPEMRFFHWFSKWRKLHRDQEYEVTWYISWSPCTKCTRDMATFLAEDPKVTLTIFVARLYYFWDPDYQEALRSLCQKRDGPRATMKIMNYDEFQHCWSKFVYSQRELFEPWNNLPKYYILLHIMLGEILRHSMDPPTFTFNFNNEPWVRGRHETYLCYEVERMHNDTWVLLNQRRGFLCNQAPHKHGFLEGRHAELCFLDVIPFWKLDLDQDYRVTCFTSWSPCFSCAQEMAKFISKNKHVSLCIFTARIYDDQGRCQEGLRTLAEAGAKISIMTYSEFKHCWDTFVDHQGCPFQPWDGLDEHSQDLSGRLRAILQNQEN
* = called active by the depositor; i = inactive; . = no result shown. Shown are actives, neighbours in structure and some others; about 3.4% of the full set was active somewhere.

SMILES	Arr AP2 block	A3A deaminase	PolyA inhibitor	UCH37 DUB inh	AHR act	A3G deaminase
COc1ccc(NC(=O)c2ccco2)cc1NC(=O)c1ccc(Br)o1	0	1	12	-4	58*	-6
COc1ccc(-c2nc3ccccc3o2)cc1NC(=O)c1ccc(Br)o1	6	-3	-3	-4	77*	-5
Cc1ccc(N/N=C/c2ccncc2)cc1	-5	-1	-28	.	51*	5
CC(C)(C)C(=O)ON=C(N)c1ccc(Oc2cc(Cl)cc(Cl)c2)c([N+](=O)[O-])c1	.	.	.	5	.	.
c1cncc(-c2nc3c(ccc4ccccc43)[nH]2)c1	-3	2	-9	-54	127*	-3
CCCCCCC1CC(C)(C(C)=NNC(N)=O)OC1=O (configuration not stated)	.	.	.	1	.	.
CC(=O)c1cc2c(cc1NC(=O)Nc1cccc(Cl)c1)OCCO2	3	-1	8	-30	58*	8
CCOc1ccccc1NC(=O)c1ccccc1-c1ccccc1	-1	-3	-16	1	4	-6
Cc1oc2ccc(OC(=O)N3CCOCC3)cc2c1C(=O)OC(C)C	6	-1	29	2	47*	-2
COc1cccc(CC2(CO)CCN(Cc3ccc(NC(C)=O)cc3)CC2)c1	-4	-4	0	2	4	-10
Cc1ncsc1CCSc1nc2ccccc2c(=O)n1C	9	0	-8	2	96*	9
COc1ccc(/C=N\NC(=O)c2sccc2C)cc1Cn1nc(C)cc1C	5	-5	-5	.	57*	-3
Cc1ccc(-c2n[nH]c(=S)n2N=Cc2sccc2C)cc1	.	.	.	6	.	.
Fc1ccc(C2=CC(c3ccc(Br)o3)n3ncnc3N2)cc1 (configuration not stated)	23	.	.	.	87*	.
CCC(=O)Nc1nc(C)c(-c2csc(Nc3cccc(O)c3)n2)s1	7	-3	10	-14	41	-8
c1cnc2nc(-c3ccc4c(c3)OCO4)cn2c1	-20	-2	28	-36	64*	-5
COc1ccc(CC(=O)N/N=C/c2c(C)n(C)c3ccccc23)cc1OC	-10	-5	-11	.	48*	-11
Cc1cccc(NC(=S)NNC(=O)c2cccc([N+](=O)[O-])c2)c1	31	-2	6	9	0	-1
COc1ccc(Cl)cc1N/C(N)=N/c1nc(C)cc(=O)[nH]1	6	1	18	5	8	1
Cn1c(=O)n(/N=C/c2ccccc2)c2ccccc21	2	-4	-17	.	62*	-10
OCc1ccccc1O[C@@H]1O[C@H](CO)[C@@H](O)[C@H](O)[C@H]1O	13	-3	-11	1	0	-10
CCOc1ccc(C(=O)NN=C(c2ccccc2)c2ccccn2)cc1	.	.	.	2	.	.
CC(C)(C)c1nnc(NN=Cc2ccc(Br)cc2)n(N)c1=O	.	.	.	6	.	.
Oc1ccc(C=NNc2ccc3ccccc3c2)c(O)c1	.	.	.	-6	.	.
COc1ccc(C(=O)NN=Cc2c(CO)cnc(C)c2O)cc1	.	.	.	-413	.	.
SMILES	Arr AP2 block	A3A deaminase	PolyA inhibitor	UCH37 DUB inh	AHR act	A3G deaminase
O=C(COc1ccc2c(c1)OCO2)NC12CC3CC(CC(C3)C1)C2	30	3	-17	0	55*	0
Cn1c(CC2C(=O)Nc3ccc(Br)cc32)nc2ccccc2c1=O (configuration not stated)	-9	-4	-3	-1	50*	-7
Cc1ccc(C(=O)Nc2nc3ccccc3n2CCN2CCCC2)cc1	8	-3	5	2	47*	-7
COc1cc(C=NNC(=O)c2nc3ccccn3c2C)cc(OC)c1O	.	.	.	11	.	.
Cc1nc2c3cnn(-c4ccccc4)c3ncn2n1	4	-1	-2	3	69*	0
C/C(=N\Nc1ccc2nncn2n1)c1ccc(Br)s1	6	-4	-1	.	78*	-7
COc1ccccc1NC(=O)c1nn(C)c(C(=O)Nc2ccccc2OC)c1[N+](=O)[O-]	21	-6	1	3	59*	8
NC(=O)CCCn1c(C(=O)c2cc(Cl)c(N)c(Cl)c2)c2ccc([N+](=O)[O-])cc2[n+]1[O-]	4	-4	-12	5	77*	-2
O=C(NN=C/C(Cl)=C/c1ccccc1)c1ccco1	.	.	.	12	.	.
CCCCn1c(N=Cc2c[nH]c3ccccc23)nc2ccccc21	.	.	.	7	.	.
CCN1CCN(CCCNC(=O)C2CCN(c3nnc(-n4c(C)ccc4C)s3)CC2)CC1	2	-2	8	6	51*	1
Cc1cccc(-n2c(O)cnc2Nc2nc(C)cc(C)n2)c1	6	-5	-5	3	65*	-7
CC(=O)Nc1ccc(OCCC[n+]2ccccc2)cc1	-13	-1	10	2	-1	-9
Cc1cccc(-c2n[nH]c(=S)n2N=Cc2ccc(C)s2)c1	.	.	.	1	.	.
COc1ccccc1Cn1c(/C=C/c2ccccc2)nc2ccccc21	-2	3	-20	i	64*	-3
CCOC(=O)Cc1c(C)nc2c(-c3ccc(Cl)cc3)cnn2c1C	35	-1	-2	2	65*	-7
O=C(NNc1cccc(Cl)n1)c1ccc(Cl)cc1Cl	9	6	-7	5	-10	-2
CCCCCC(=O)Nc1nc(C)c(-c2csc(Nc3ccc(Cl)cc3)n2)s1	-2	-2	-21	2	65*	-2
Cc1ccc(NC(=O)c2ccc([N+](=O)[O-])o2)cc1S(=O)(=O)N1CCOCC1	-29	4	-4	3	1	2
COc1ccc2nc(NNC(=O)c3cc(=O)c4ccccc4o3)sc2c1	27	-2	-5	.	73*	-8
Cc1nn(C)c(C)c1S(=O)(=O)N(CC(=O)Nc1ccc2c(c1)OCO2)c1ccc(C(C)C)cc1	3	0	.	4	56*	1
CCN(CCC#N)c1ccc(C=NNc2nc(C)cc(=O)[nH]2)c(C)c1	.	.	.	-20	.	.
Cc1ccccc1NC(=O)c1ccc(-n2cncn2)nc1	1	3	12	-1	121*	-4
CC(=O)Nc1ccc(C(C)=NNc2nc(Nc3cccc4ccccc34)nc(N3CCOCC3)n2)cc1	.	.	.	6	.	.
O=C(/C=C/c1ccco1)NC(=S)Nc1ccc(O)c(-c2nc3ccccc3s2)c1	-1	4	-2	.	80*	1
SMILES	Arr AP2 block	A3A deaminase	PolyA inhibitor	UCH37 DUB inh	AHR act	A3G deaminase
C=CCNC(=S)Nc1sc2c(c1C(N)=O)CCCC2	6	-1	-4	.	58*	6
Cc1cc(NCCCN2CCOCC2)n2ncc(-c3ccccc3)c2n1	7	-5	3	-26	38	-8
CC(=O)Nc1ccc(SCC(=O)c2cc(C)n(CC(F)(F)F)c2C)cc1	6	-2	2	4	21	-4
CCN(C(=O)CON=Cc1ccc(OC)cc1OC)c1c(N)n(Cc2ccccc2)c(=O)[nH]c1=O	.	.	.	2	.	.
CN(C)/C=C/C(=O)c1cnc(-c2ccccc2Cl)s1	18	-8	18	13	57*	-8
Cc1cc(C)n2ncc(C(=O)NCc3cccnc3)c2n1	12	-1	-11	-47	68*	7

Screening data: PubChem, several laboratories
